This is an account of results in ChEMBL document CHEMBL1151755, “Crystal structure of the peroxisome proliferator-activated receptor gamma (PPARgamma) ligand binding domain complexed with a novel partial agonist: a new region of the hydrophobic pocket could be exploited for drug design” (J Med Chem, 2008).

A word on the EC50: it is the concentration that produces a half-maximal response. Lower therefore signals higher potency in that assay.

The target in experiment [1] is T1, Peroxisome proliferator-activated receptor alpha (Homo sapiens, UniProt Q07869).
T1 sequence (Q07869 whole entry): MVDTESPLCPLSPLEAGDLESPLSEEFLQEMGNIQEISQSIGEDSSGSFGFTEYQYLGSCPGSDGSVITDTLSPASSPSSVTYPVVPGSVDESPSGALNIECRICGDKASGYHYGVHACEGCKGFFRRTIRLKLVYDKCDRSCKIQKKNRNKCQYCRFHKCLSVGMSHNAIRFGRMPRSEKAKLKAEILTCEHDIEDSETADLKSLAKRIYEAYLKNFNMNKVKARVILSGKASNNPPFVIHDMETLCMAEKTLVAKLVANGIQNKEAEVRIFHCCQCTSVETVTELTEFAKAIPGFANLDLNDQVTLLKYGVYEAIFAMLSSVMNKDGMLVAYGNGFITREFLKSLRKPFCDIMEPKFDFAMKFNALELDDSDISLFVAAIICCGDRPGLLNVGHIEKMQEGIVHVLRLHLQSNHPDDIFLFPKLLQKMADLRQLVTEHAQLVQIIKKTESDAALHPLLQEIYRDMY
The experiment is described as follows: Agonist activity at PPARalpha ligand binding domain expressed in human Hep G2 cells co-transfected with Gal4-DBD by luciferase reporter gene assay. The format is cell-based, HepG2. The method in brief: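 Gal4-LBD fusion vector (50 ng) was co-transfected with pGal4UAS-luciferase (100 ng) and pCMVβ β-galactosidase normalizer (300 ng) into HepG2 cells by calcium phosphate for 4 h. Cells were washed, then given serum-free DMEM/F-12 with ligand or 0.1% ethanol vehicle for 20 h. Luciferase was normalized to β-galactosidase. EC50 came from concentration-response curves, mean ± SEM of 3–5 independent experiments in triplicate.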
A general note: In a reporter assay the amount or activity of a reporter protein is the signal.

Experiment [2] concerns the target T2, Peroxisome proliferator-activated receptor alpha (Homo sapiens) (UniProt Q07869).
T2 sequence (whole entry): T1 sequence (Q07869 whole entry)
The experiment is described as follows: Agonist activity at PPARalpha ligand binding domain expressed in human Hep G2 cells co-transfected with Gal4-DBD by luciferase reporter gene assay relative to Wy 14,643. In kind it is cell-based. The conditions noted are these: HepG2. In outline: (§1)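 HepG2 cells received the Gal4-receptor LBD construct (50 ng), pGal4UAS-luciferase (100 ng) and pCMVβ (300 ng) by calcium phosphate coprecipitation for 4 h. They were then treated in serum-free DMEM/F-12 with ligand or 0.1% ethanol for 20 h. Luciferase was normalized to β-galactosidase, and efficacy was expressed as percent of the Wy 14,643 maximum (100%). Values are mean ± SEM of 3–5 experiments in triplicate.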

In experiment [3] the target is T2, Peroxisome proliferator-activated receptor alpha (Homo sapiens). Put plainly: Agonist activity at human PPARalpha ligand binding domain expressed in human Hep G2 cells co-transfected with Gal4-DBD by luciferase reporter gene assay relative to Wy 14,643. In kind it is cell-based. The conditions noted are these: HepG2. In outline: as §1
Experiment [4] concerns the target T3, Peroxisome proliferator-activated receptor alpha (Mus musculus) (UniProt P23204).
T3 sequence (whole entry): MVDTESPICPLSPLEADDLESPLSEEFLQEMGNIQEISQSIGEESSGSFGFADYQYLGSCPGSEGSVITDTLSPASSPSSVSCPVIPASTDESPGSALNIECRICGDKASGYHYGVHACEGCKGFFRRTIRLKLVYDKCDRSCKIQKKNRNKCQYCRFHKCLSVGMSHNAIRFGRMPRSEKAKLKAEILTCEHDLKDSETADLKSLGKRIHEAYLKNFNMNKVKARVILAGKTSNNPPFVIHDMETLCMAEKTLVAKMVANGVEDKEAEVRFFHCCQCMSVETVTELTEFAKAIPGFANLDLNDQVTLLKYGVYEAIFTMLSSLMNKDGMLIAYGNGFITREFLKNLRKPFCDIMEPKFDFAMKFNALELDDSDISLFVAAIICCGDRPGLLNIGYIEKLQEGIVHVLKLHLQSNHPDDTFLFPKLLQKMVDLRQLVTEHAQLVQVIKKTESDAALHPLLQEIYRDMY
Put plainly: Agonist activity at mouse PPARalpha ligand binding domain expressed in human Hep G2 cells co-transfected with Gal4-DBD by luciferase reporter gene assay relative to Wy 14,643. In kind it is cell-based. The conditions noted are these: HepG2. In outline: as §1

Turning to `O=C(O)[C@H](Cc1ccccc1)Oc1ccc(CCc2ccccc2)cc1`, in experiment [1], the response was half-maximal at 150 nM (EC50). In experiment [2], this compound came in with an Efficacy of 83%.
For `O=C(O)[C@H](Cc1ccccc1)Oc1ccc(Cc2ccccc2)cc1`, the EC50 in experiment [1] worked out at 11 nM. Also, in experiment [2], the Efficacy worked out at 107%.
Take `Cc1cccc(Nc2cc(Cl)nc(SCC(=O)O)n2)c1C`: the Efficacy in experiment [3] and in experiment [4] was 100% throughout.
